Results as given in ChEMBL document CHEMBL1156088, “Synthesis and biological activity of novel oxazolidinones” (2009).

Key:
Type in all cases: functional
[1] = tested on: Staphylococcus aureus; test: Antibacterial activity against Staphylococcus aureus 15187 by NCCLS method
Outline: (§1)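 In vitro MIC determination by the NCCLS method against a panel of gram-positive bacteria. Two oxazolidinone reference standards were tested alongside.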

[2] = tested on: Enterococcus faecalis; test: Antibacterial activity against Enterococcus faecalis ATCC 29212 by NCCLS method; outline: as §1
[3] = tested on: Staphylococcus aureus; test: Antibacterial activity against Staphylococcus aureus ATCC 25923 by NCCLS method; outline: as §1
[4] = tested on: Staphylococcus aureus; test: Antibacterial activity against methicillin-resistant Staphylococcus aureus 33 by NCCLS method
Outline: (§2)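 In vitro MIC determined by the NCCLS method against a panel of gram-positive bacteria. Ranbezolid and linezolid were run alongside as reference standards.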

[5] = tested on: Streptococcus pneumoniae; test: Antibacterial activity against Streptococcus pneumoniae ATCC 6303 by NCCLS method; outline: as §1
[6] = tested on: Staphylococcus aureus; test: Antibacterial activity against methicillin-resistant Staphylococcus aureus 562 by NCCLS method; outline: as §2
[7] = tested on: Enterococcus faecium; test: Antibacterial activity against vancomycin-resistant Enterococcus faecium 6A by NCCLS method; outline: as §2
[8] = tested on: Streptococcus pyogenes; test: Antibacterial activity against Streptococcus pyogenes ATCC 19615 by NCCLS method; outline: as §1

Measured: MIC

O=C(NC[C@H]1CN(c2ccc(N3CCN(Cc4ccc([N+](=O)[O-])o4)CC3)c(F)c2)C(=O)O1)c1cc2ccccc2o1
> 16 µg/mL: all assays above

COC(=S)NC[C@H]1CN(c2ccc(N3CCN(Cc4ccc([N+](=O)[O-])o4)CC3)c(F)c2)C(=O)O1
1 µg/mL: [2] | [7] | [8]
0.5 µg/mL: [5]
2 µg/mL: all other assays above

O=C(NC[C@H]1CN(c2ccc(N3CCN(Cc4ccc([N+](=O)[O-])o4)CC3)c(F)c2)C(=O)O1)c1ccc([N+](=O)[O-])s1
> 16 µg/mL: all assays above

CC(=O)NC[C@H]1CN(c2ccc(N3CCOCC3)c(F)c2)C(=O)O1 [LINEZOLID]
2 µg/mL: [7] | [8]

O=C(NC[C@H]1CN(c2ccc(N3CCN(Cc4ccc([N+](=O)[O-])o4)CC3)c(F)c2)C(=O)O1)C(F)F
1 µg/mL: [1]
0.5 µg/mL: [5] | [8]
2 µg/mL: all other assays above

O=C1O[C@@H](CNc2ccon2)CN1c1ccc(N2CCN(Cc3ccc([N+](=O)[O-])o3)CC2)c(F)c1
1 µg/mL: [5] | [8]
2 µg/mL: all other assays above

O=C(/C=C/c1ccc2c(c1)OCO2)NC[C@H]1CN(c2ccc(N3CCN(Cc4ccc([N+](=O)[O-])o4)CC3)c(F)c2)C(=O)O1
> 16 µg/mL: all assays above

O=C1O[C@@H](COc2ccon2)CN1c1ccc(N2CCN(Cc3ccc([N+](=O)[O-])o3)CC2)c(F)c1
> 16 µg/mL: all assays above

O=C(NC[C@H]1CN(c2ccc(N3CCN(Cc4ccc([N+](=O)[O-])o4)CC3)c(F)c2)C(=O)O1)C(Cl)Cl
> 16 µg/mL: all assays above

O=C(NC[C@H]1CN(c2ccc(N3CCN(Cc4ccc([N+](=O)[O-])o4)CC3)c(F)c2)C(=O)O1)c1ccc(Br)o1
> 16 µg/mL: all assays above

O=C(/C=C/c1ccccc1)NC[C@H]1CN(c2ccc(N3CCN(Cc4ccc([N+](=O)[O-])o4)CC3)c(F)c2)C(=O)O1
> 16 µg/mL: all assays above

NC(=S)NC[C@H]1CN(c2ccc(N3CCN(Cc4ccc([N+](=O)[O-])o4)CC3)c(F)c2)C(=O)O1
0.5 µg/mL: [2]
< 0.06 µg/mL: [5]
0.25 µg/mL: [8]
1 µg/mL: all other assays above

NC[C@H]1CN(c2ccc(N3CCN(Cc4ccc([N+](=O)[O-])o4)CC3)c(F)c2)C(=O)O1
> 16 µg/mL: all assays above

O=CNC[C@H]1CN(c2ccc(N3CCN(Cc4ccc([N+](=O)[O-])o4)CC3)c(F)c2)C(=O)O1
0.5 µg/mL: [8]
1 µg/mL: [5]
4 µg/mL: [3] | [7]
2 µg/mL: all other assays above

O=C(CF)NC[C@H]1CN(c2ccc(N3CCN(Cc4ccc([N+](=O)[O-])o4)CC3)c(F)c2)C(=O)O1
0.5 µg/mL: [8]
2 µg/mL: [1] | [6]
1 µg/mL: [5]
4 µg/mL: all other assays above

O=C(NC[C@H]1CN(c2ccc(N3CCN(Cc4ccc([N+](=O)[O-])o4)CC3)c(F)c2)C(=O)O1)c1ccc([N+](=O)[O-])o1
2 µg/mL: [1] | [4]
> 8 µg/mL: [7] | [8]
8 µg/mL: [3] | [5]
1 µg/mL: [6]
4 µg/mL: [2]

COCC(=O)NC[C@H]1CN(c2ccc(N3CCN(Cc4ccc([N+](=O)[O-])o4)CC3)c(F)c2)C(=O)O1
> 16 µg/mL: all assays above

O=C(/C=C/c1ccc(F)cc1)NC[C@H]1CN(c2ccc(N3CCN(Cc4ccc([N+](=O)[O-])o4)CC3)c(F)c2)C(=O)O1
> 16 µg/mL: all assays above

O=C1O[C@@H](CO)CN1c1ccc(N2CCN(Cc3ccc([N+](=O)[O-])o3)CC2)c(F)c1
> 16 µg/mL: all assays above

O=C1O[C@@H](CN=C=S)CN1c1ccc(N2CCN(Cc3ccc([N+](=O)[O-])o3)CC2)c(F)c1
> 16 µg/mL: all assays above

CC(Cl)C(=O)NC[C@H]1CN(c2ccc(N3CCN(Cc4ccc([N+](=O)[O-])o4)CC3)c(F)c2)C(=O)O1 (some centres not stated)
> 16 µg/mL: all assays above

CC(=S)NC[C@H]1CN(c2ccc(N3CCN(Cc4ccc([N+](=O)[O-])o4)CC3)c(F)c2)C(=O)O1
0.25 µg/mL: [5]
0.5 µg/mL: [8]
1 µg/mL: all other assays above

CSC(=S)NC[C@H]1CN(c2ccc(N3CCN(Cc4ccc([N+](=O)[O-])o4)CC3)c(F)c2)C(=O)O1
> 16 µg/mL: all assays above

COC(=O)NC[C@H]1CN(c2ccc(N3CCN(Cc4ccc([N+](=O)[O-])o4)CC3)c(F)c2)C(=O)O1
2 µg/mL: [6]
1 µg/mL: [5] | [8]
8 µg/mL: all other assays above

CC(=O)NC[C@H]1CN(c2ccc(N3CCN(Cc4ccc([N+](=O)[O-])o4)CC3)c(F)c2)C(=O)O1 [RANBEZOLID]
1 µg/mL: [3]
0.125 µg/mL: [5] | [8]
not listed: [1]
2 µg/mL: all other assays above

O=C(CCl)NC[C@H]1CN(c2ccc(N3CCN(Cc4ccc([N+](=O)[O-])o4)CC3)c(F)c2)C(=O)O1
0.5 µg/mL: [5] | [8]
2 µg/mL: all other assays above

CCOC(=O)NC[C@H]1CN(c2ccc(N3CCN(Cc4ccc([N+](=O)[O-])o4)CC3)c(F)c2)C(=O)O1
> 16 µg/mL: all assays above

CN(C)C(=S)NC[C@H]1CN(c2ccc(N3CCN(Cc4ccc([N+](=O)[O-])o4)CC3)c(F)c2)C(=O)O1
> 16 µg/mL: all assays above
